Series [1] has as its target T1, Integrin alpha-V/beta-3 (Homo sapiens, UniProt P05106+P06756). In words: Binding affinity for non-peptide Vitronectin receptor (alpha V beta 3). In kind it is protein-complex assay. The gist of the method: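 Competitive binding to human αvβ3, with 3H-SK&F 107260 as the displaced radioligand. Ki is the mean of two to three separate experiments.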
The target in series [2] is T1, Integrin alpha-V/beta-3. In words: Inhibition of HEK 293 cell adhesion to vitronectin by alpha V beta 3. Type of series: cell-based, HEK293. Put shortly: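 Cell-based αvβ3 affinity. HEK 293 cells transfected with human αvβ3 were tested for inhibition of adhesion of purified human vitronectin. IC50 is the mean of two experiments run in triplicate with an internal standard.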

Series [3] has as its target Integrin alpha-IIb/beta-3 (Homo sapiens, UniProt P05106+P08514). In words: Binding affinity for alpha IIb beta3 integrin. In kind it is protein-complex assay. Put shortly: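 Competitive binding to human αIIbβ3, with 3H-SK&F 107260 as the displaced ligand. Ki is the mean of two to three separate experiments.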
A short description of series [4]: Oral bioavailability in rat. Type of series: ADME, organism-based. To be noted: in vivo. The gist of the method:
(§1)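 Rat pharmacokinetics from plasma concentration–time data in two to three separate animals, by non-compartmental analysis. Oral bioavailability was taken from dose-normalized i.v. and p.o. AUC values.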

Series [5] can be described thus: Half-life was determined. Type of series: ADME, organism-based. Conditions: rat, in vivo. The gist of the method:
as §1

Series [6] can be described thus: Plasma clearance of the compound. In kind it is ADME, organism-based. Conditions: rat. Put shortly:
as §1

Series [7] is filed under the species Homo sapiens. In words: In vitro inhibitory activity determined by human osteoclast resorption assay. Type of series: functional.
For series [8], the species on record is Homo sapiens. Put plainly: In vitro inhibitory activity against human platelet aggregation. Type of series: functional. The gist of the method:
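Inhibition of ADP-induced aggregation in human platelet-rich plasma.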

For a further series, the system named is Rattus norvegicus. Put plainly: In vivo inhibitory activity against bone resorption of calcium response determined in thyroidparathyroidectomized rat model at 2.53 mg/kg/hr after 6 hr. Type of series: functional. The gist of the method:
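Thyroparathyroidectomized rats received compound by continuous i.v. infusion at 2.53 mg/kg/hr. Inhibition of the calcemic response was read after 6 hr.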

The next series concerns the target Integrin alpha-V/beta-5 (Homo sapiens, UniProt P06756+P18084). Put plainly: Binding affinity for integrin alpha V beta 5 receptor. In kind it is protein-complex assay.
Series [9] deals with Integrin alpha-5/beta-1 (Homo sapiens). In words: Binding affinity for alpha 5 beta 1 receptor.

Experimental findings from ChEMBL document CHEMBL1131769, “Orally bioavailable nonpeptide vitronectin receptor antagonists with efficacy in an osteoporosis model” (Bioorg Med Chem Lett, 1999) are described below.

Integrin alpha-IIb/beta-3, sequence (P05106 27-788 limits assumed): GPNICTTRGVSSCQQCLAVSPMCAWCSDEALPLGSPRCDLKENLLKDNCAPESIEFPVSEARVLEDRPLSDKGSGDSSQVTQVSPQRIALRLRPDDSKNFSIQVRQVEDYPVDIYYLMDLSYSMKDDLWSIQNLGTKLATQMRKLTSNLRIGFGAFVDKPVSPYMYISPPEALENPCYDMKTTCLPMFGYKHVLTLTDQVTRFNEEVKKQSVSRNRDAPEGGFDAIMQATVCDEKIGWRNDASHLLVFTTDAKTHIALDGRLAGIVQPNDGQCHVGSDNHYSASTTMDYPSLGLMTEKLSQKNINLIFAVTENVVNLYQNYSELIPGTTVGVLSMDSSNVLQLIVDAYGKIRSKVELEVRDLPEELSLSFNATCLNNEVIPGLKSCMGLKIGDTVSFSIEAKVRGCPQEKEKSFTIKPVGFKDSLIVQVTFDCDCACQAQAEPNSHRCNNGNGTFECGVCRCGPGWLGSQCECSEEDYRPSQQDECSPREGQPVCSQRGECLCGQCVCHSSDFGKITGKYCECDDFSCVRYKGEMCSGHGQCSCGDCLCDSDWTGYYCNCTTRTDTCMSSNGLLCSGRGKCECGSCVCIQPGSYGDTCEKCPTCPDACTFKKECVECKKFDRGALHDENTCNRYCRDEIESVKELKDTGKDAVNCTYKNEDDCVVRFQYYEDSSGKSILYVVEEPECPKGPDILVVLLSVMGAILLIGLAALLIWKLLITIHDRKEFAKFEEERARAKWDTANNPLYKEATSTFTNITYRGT
Integrin alpha-IIb/beta-3, sequence (P08514 32-887 limits assumed): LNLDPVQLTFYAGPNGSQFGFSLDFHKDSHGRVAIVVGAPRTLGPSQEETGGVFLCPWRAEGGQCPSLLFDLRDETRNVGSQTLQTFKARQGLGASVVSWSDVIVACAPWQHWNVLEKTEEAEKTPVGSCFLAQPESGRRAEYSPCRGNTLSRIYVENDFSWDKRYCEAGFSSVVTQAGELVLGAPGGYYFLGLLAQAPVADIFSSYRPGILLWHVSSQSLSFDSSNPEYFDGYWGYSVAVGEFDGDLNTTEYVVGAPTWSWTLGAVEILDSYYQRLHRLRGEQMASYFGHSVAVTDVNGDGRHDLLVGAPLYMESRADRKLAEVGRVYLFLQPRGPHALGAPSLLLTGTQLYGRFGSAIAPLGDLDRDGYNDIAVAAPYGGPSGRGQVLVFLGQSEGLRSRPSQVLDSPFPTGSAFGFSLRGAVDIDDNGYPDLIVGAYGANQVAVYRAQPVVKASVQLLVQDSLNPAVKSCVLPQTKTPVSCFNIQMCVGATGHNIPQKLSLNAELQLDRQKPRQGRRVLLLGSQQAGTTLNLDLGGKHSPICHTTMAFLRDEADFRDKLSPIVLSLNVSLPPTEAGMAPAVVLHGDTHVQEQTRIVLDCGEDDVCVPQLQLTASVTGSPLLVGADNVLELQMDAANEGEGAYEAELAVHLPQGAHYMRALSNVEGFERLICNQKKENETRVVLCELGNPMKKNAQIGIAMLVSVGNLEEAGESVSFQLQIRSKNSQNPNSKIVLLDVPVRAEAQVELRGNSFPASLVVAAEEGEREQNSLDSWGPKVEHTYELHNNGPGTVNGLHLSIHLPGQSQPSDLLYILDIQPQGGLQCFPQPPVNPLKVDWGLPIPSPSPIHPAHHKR
Integrin alpha-IIb/beta-3, sequence (P08514 891-1039 limits assumed): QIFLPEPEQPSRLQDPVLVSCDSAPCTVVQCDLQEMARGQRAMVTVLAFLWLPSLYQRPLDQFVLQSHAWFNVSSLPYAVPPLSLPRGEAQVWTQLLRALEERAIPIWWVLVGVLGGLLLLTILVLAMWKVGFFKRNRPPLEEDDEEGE
T1 sequence (P05106 27-788 limits assumed): as the sequence (P05106 27-788 limits assumed) above
T1 sequence (P06756 31-889 limits assumed): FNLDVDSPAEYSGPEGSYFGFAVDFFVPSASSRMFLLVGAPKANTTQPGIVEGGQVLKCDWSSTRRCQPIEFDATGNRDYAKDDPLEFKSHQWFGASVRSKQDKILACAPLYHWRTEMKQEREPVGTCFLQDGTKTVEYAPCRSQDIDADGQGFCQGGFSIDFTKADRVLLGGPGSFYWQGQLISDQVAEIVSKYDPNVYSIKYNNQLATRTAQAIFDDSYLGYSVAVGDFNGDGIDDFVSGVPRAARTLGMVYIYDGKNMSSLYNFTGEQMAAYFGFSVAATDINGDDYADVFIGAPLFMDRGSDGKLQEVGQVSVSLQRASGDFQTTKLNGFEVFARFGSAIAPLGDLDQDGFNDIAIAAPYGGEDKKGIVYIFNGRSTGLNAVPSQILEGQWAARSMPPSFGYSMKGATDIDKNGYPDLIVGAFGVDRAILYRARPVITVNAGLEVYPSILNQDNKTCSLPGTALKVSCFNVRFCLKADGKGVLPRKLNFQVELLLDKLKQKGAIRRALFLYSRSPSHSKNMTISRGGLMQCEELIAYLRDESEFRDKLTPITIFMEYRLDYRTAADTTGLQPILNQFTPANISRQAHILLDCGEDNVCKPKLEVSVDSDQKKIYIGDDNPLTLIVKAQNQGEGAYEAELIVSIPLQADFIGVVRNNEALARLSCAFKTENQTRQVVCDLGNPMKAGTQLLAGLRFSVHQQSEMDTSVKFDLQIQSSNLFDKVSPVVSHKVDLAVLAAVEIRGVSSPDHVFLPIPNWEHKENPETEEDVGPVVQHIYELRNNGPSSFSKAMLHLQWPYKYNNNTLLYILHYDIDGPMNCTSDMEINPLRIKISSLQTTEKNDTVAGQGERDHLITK
T1 sequence (P06756 891-1048 limits assumed): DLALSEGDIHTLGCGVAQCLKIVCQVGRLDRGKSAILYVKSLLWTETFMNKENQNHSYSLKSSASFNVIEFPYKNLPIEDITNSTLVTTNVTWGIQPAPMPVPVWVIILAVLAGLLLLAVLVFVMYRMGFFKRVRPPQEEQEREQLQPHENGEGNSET
Integrin alpha-V/beta-5, sequence (P06756 31-889 limits assumed): as the sequence (P06756 31-889 limits assumed) above
Integrin alpha-V/beta-5, sequence (P06756 891-1048 limits assumed): as the sequence (P06756 891-1048 limits assumed) above
Integrin alpha-V/beta-5, sequence (P18084 24-799 limits assumed): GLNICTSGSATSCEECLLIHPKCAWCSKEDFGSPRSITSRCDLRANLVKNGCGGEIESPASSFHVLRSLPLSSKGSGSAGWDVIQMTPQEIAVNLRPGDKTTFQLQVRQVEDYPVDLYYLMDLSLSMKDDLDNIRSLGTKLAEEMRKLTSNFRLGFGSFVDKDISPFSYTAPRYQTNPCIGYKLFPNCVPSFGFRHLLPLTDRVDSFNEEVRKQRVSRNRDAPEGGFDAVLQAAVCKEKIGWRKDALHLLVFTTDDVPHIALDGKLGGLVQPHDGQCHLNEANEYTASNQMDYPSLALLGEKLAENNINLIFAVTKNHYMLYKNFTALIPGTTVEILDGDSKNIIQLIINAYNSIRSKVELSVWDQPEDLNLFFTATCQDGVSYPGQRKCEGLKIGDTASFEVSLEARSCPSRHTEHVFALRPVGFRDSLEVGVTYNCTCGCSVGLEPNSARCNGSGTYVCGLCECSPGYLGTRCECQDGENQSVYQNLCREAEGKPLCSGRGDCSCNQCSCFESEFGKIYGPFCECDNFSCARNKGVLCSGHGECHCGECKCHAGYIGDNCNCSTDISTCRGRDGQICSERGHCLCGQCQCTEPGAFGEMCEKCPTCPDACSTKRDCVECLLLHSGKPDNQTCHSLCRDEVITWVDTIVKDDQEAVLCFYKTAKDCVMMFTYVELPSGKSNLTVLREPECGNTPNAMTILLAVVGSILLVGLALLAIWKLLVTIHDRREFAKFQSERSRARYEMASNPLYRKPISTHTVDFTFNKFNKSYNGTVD

As a reminder, the Ki is a measure of affinity in units of concentration, obtained from inhibition or displacement. A lower Ki goes with a stronger hold on the target. Take `O=C(O)C[C@H]1Cc2ccc(OCCCNc3ccccn3)cc2Cc2ccccc21`: the inhibition constant Ki at Integrin alpha-V/beta-3 [1] stood at 550 nM.

Broadly, the IC50 is the concentration at which inhibition is half-maximal. At Integrin alpha-V/beta-3 [2], `CN(Cc1nc2ccccc2[nH]1)C(=O)c1ccc2c(c1)Cc1ccccc1C(CC(=O)O)C2` (stereo not given) displayed an IC50 of 1800 nM. The figures for the inhibitory constant (Ki) (at Integrin alpha-V/beta-3 [1]; in series [3]) were 23 nM and more than 50000 nM, respectively.

Usually bioavailability stands for the share of a dose that reaches the circulation, judged against a reference dose that is usually intravenous. A low value points to poor availability. Broadly, the half-life is the time needed for the level to fall by half in the phase considered. As for `CN(Cc1nc2ccccc2[nH]1)C(=O)c1ccc2c(c1)CN(C)C(=O)[C@H](CC(=O)O)N2`, in series [4], the bioavailability was determined as 3%. This molecule registered a half-life in series [5] of 0.15 h.

As for `O=C(O)CC1Cc2ccc(OCCCNc3ccccn3)cc2Cc2ccccc21` (stereo not given), the IC50 against Integrin alpha-V/beta-3 [2] amounted to 65 nM. Besides, the values for the Ki (at Integrin alpha-V/beta-3 [1]; in [3]) were 8 nM and 30000 nM, respectively.

Broadly, the clearance is a measure of how efficiently the substance is removed, as volume per time. A high value points to a high capacity for elimination. As a reminder, the inhibition in vivo is the drop in the measured response relative to a control, in per cent. `O=C(O)C[C@@H]1Cc2ccc(OCCCNc3ccccn3)cc2Cc2ccccc21` displayed a bioavailability in series [4] of 100%. Moreover, the clearance in series [6] came out at 3 mL/min/kg. The half-life in [5] was found to be 3.02 h. Moreover, the 50% inhibitory concentration (IC50) was 60 nM against Integrin alpha-V/beta-3 [2], 48 nM in the series filed under Homo sapiens [7] and more than 200000 nM in the series listed under Homo sapiens [8]. The inhibition in vivo at 2.53 mg/kg/hr with Rattus norvegicus was 85%. Moreover, the Ki came to 4 nM at Integrin alpha-V/beta-3 [1], 9000 nM in series [3], 1.3 nM on Integrin alpha-V/beta-5 and 18000 nM in series [9].
